Bioassay records deposited in PubChem by The Scripps Research Institute Molecular Screening Center.
PME-1 primary: PME-1 (human) inhibition. recombinant PME-1, FP-Rh probe fluorescence polarization. inhibition, % at 5.9 µM. actives 0.53% (n = 320,000);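 active = inhibition above the campaign mean of all compounds plus 3 SD, cut at about 26% in these data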;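 note: competitive labeling of PME-1 active site by serine hydrolase directed probe; inhibitors block probe labeling so polarization falls and inhibition rises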
LYPLA1 inh: LYPLA1 (human) inhibition in PME1 counter-screen; actives 0.16% (n = 320,000); inhibition, % at 5.9 µM; recombinant LYPLA1, FP-Rh probe fluorescence polarization; O75608;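 active = inhibition above the mean of all tested compounds plus 3 SD, set per campaign, cut at about 14% in these data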;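 note: inhibitors block serine hydrolase probe labeling of LYPLA1 so polarization falls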
Target sequence (O75608 whole entry, looked up): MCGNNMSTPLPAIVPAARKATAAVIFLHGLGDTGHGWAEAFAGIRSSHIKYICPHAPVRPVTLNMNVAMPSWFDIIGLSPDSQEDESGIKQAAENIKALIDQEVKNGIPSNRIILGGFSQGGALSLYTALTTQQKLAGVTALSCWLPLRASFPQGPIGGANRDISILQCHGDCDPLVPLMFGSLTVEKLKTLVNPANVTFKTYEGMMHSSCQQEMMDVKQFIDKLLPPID
procasp7 counter: counter-screen for procaspase-3 activators: activators of human procaspase-7; P55210; recombinant procaspase-7, Ac-DEVD-pNA absorbance 405 nm; D23A/D198A/D206A triple mutant, cannot self-cleave; scale: DMSO 0, 5 µM enzyme 100; activation, % at 8.5 µM; actives 0.093% (n = 330,000); AID 463210;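 active = percent activation above the screen-wide mean plus 3 SD, cut at about 25% in these data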
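Assay system: Uncleavable procaspase-7 mutant enzyme / Input: 2 µM procaspase-7 mutant as dispensed / Dosing: single nominal 8.5 µM compound dose, 0.8% DMSO final / Timing: 1 h enzyme–compound preincubation and 2 h substrate reaction, both 25 °C / Detection: p-Nitroaniline absorbance at 405 nm, read at 0 and 120 min / Replication: singlicate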
LYPLA2 counter: LYPLA2 (human) inhibition in PME1 counter-screen. recombinant LYPLA2, FP-Rh probe fluorescence polarization. O95372. inhibition, % at 5.9 µM. AID 2177. actives 0.38% (n = 320,000);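 active = inhibition above the screen-wide mean plus 3 SD, limit set per campaign, cut at about 26% in these data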
procasp3 activ: activates human procaspase-3; P42574; recombinant procaspase-3 D3A, Ac-DEVD-pNA absorbance 405 nm; activation, % at 8.5 µM; actives 0.11% (n = 330,000); AID 463141;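 active = activation above the mean of all tested compounds plus 3 SD, cut at about 21% in these data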
Target sequence (P42574 whole entry D9A/D28A/D175A): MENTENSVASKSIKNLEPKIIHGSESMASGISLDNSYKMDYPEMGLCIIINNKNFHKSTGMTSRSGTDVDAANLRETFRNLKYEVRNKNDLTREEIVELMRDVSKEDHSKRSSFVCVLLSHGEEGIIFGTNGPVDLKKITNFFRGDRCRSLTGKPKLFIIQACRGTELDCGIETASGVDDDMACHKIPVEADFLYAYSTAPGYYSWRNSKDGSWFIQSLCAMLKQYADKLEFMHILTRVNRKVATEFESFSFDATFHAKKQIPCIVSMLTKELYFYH
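material = Procaspase-3 D3A mutant | probe or stimulus = Ac-DEVD-pNA | compound = single dose, 8.5 µM nominal compound, 0.8% DMSO | timing = 1 h preincubation, 2 h reaction | measured by = 405 nm absorbance of p-nitroaniline, reads at 0 and 120 min | benchmarks = DMSO-only low control, 5 µM PC-3 D3A high control | repeats = singlicate, each compound tested once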
Fam108B counter: counter-screen for RBBP9 inhibitors: inhibitors of mouse Fam108B | recombinant Fam108B, FP-Rh probe fluorescence polarization | inhibition, % at 9.51 µM | actives 0.33% (n = 300,000);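 active = inhibition above the screen mean inhibition plus 3 SD, computed separately per campaign, cut at about 18% in these data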;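 note: inhibitors lower polarization as less probe binds the enzyme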
LYPLA2 confirm: LYPLA2 (human) inhibition, confirmation counter-screen | shares compounds with LYPLA2 counter | recombinant LYPLA2, FP-Rh probe fluorescence polarization | actives 72% (n = 1,100) | inhibition, % at 5.9 µM;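 active = mean inhibition across replicates above the hit cutoff set in the primary screen, cut at about 26% in these data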;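 note: blocked labeling of the enzyme by serine hydrolase FP-Rh probe lowers polarization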
LYPLA2 ABPP: LYPLA2 (human) inhibition, late stage results; shares compounds with LYPLA2 counter; rhLYPLA2 in mouse brain proteome, gel ABPP FP-Rh; inhibition, % at 20 µM; actives 30% (n = 150); AID 652029;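 active = inhibition of LYPLA2 enzyme probe labeling above about 50%, limit read from the data; inactive = inhibition below that limit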;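 note: loss of FP-Rh probe labeling of the LYPLA2 gel band measured as band density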
Numbers stand for hits; i = inactive; nt = no result shown. A selection: hits, their analogues and other compounds. The true share with any hit is near 1%.

SMILES	PME-1 primary	LYPLA1 inh	procasp7 counter	LYPLA2 counter	procasp3 activ	Fam108B counter	LYPLA2 confirm	others
COc1ccc(-n2nc(C(=O)NCC(=O)N3CCCCC3)c3ccccc3c2=O)c(OC)c1	i	i	i	i	i	i	nt
COC(=O)c1c(NC(=O)CN2CCN(c3ncccn3)CC2)sc(C(N)=O)c1C	i	i	i	30.6	i	i	i
O=C(c1ccc(N2CCN(C(=O)c3ccccc3)CC2)cc1)c1cccc(F)c1	i	i	i	26.6	i	i	30.1
COc1ccc(N2CCN(C(=O)CCCOc3cc(=O)n(C)c4ccccc34)CC2)cc1	i	i	i	31	i	i	33
O=C(O)c1ccc(CN2C(=O)c3ccc(Oc4ccc([N+](=O)[O-])cc4)cc3C2=O)cc1	i	i	i	59.4	i	i	66.3	LYPLA2 ABPP=59.0
c1ccc(Cn2c[n+](Cc3ccccc3)cn2)cc1	i	i	i	i	i	i	nt
Cc1ncc([N+](=O)[O-])n1CC(=O)NC1CCCCCC1	i	i	i	28	i	i	33
CCOC(=O)c1c(C)n(C)c2ccc(OC)c(NC(=O)CCN3CCC(Cc4ccccc4)CC3)c12	i	i	i	i	i	i	nt
CC(=O)c1ccc(N2CCN(C(=O)CCCn3c(=S)[nH]c4cc5c(cc4c3=O)OCO5)CC2)cc1	i	i	i	52.5	i	i	50.9	LYPLA2 ABPP=i
COc1ccc(N2CCN(C(=O)CCCN3C(=O)c4cccc5cccc(c45)C3=O)CC2)cc1	i	i	i	73	i	i	63	LYPLA2 ABPP=i
Cc1nc(C(=O)NC2CCCCC2)sc1C1(C)CC(c2cccc([N+](=O)[O-])c2)=NO1 (stereo not given)	i	i	i	50.3	i	i	59.6	LYPLA2 ABPP=i
CC(C)N(C(=O)Cn1cc(S(=O)(=O)CC(=O)NCc2ccc(F)cc2)c2ccccc21)C(C)C	i	i	i	i	i	i	nt
CCNC(=O)NC(=O)CN(C)c1ccccc1	i	i	i	i	i	i	nt
O=C1COc2ccc(C(=O)COC(=O)Cc3ccsc3)cc2N1	i	i	i	i	i	i	nt
CCCCc1cc(=O)oc2cc(OCC(=O)Nc3cccnc3)c(Cl)cc12	i	i	i	27.6	i	i	i
CC12CCC(=O)N1C(C(=O)NNC(=O)c1cccc(Cl)c1)CS2 (stereo not given)	i	i	i	35	i	i	i
COc1ccc(-c2csc(Nc3ncccc3C)n2)cc1OC	i	i	i	i	i	i	nt
O=C(CSc1nnc(NC(=O)c2ccccc2F)s1)NC1CC1	i	i	i	i	i	i	nt
CCOC(=O)C1CCCN(C(=O)c2ccc3nc(-c4cccc(OC)c4)oc3c2)C1 (stereo not given)	i	i	i	56	i	i	57
COc1ccccc1-n1cc(C(=O)NCC(=O)N2CCN(c3ccccc3)CC2)c2ccccc2c1=O	i	i	i	36.6	i	i	26.8
CN(C)C(=O)c1ccc2c(c1[N+](=O)[O-])C(=O)c1ccccc1C2=O	i	i	i	i	i	i	nt
CSc1ncccc1C(=O)Nc1ccc(F)c(F)c1F	i	i	i	i	i	i	nt
O=c1c2ccccc2oc2c1oc1ccccc12	nt	nt	i	nt	i	nt	nt
Cn1c(C(=O)N2CCN(c3cccc(C(F)(F)F)c3)CC2)cc2sccc21	i	i	i	27	i	i	i
CC(=O)c1cc(C#N)c(SCc2ccccc2C#N)nc1C	i	i	i	45.7	i	i	46.3
CN(Cc1nc(-c2ccccn2)no1)S(=O)(=O)c1ccc(Br)cc1	i	i	i	37	i	i	35
